Legend:
Format in all cases: cell-based
[1] = test system: RPMI-8226 cells; assay: MTS cytotoxicity assay, RPMI-8226; conditions: Homo sapiens, RPMI-8226, 72 h, read-out: IC50 (μM) RPMI-8226
Summary of the method: (§1)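 MTS viability assay in A549, MDA-MB-231 and RPMI-8226 human cancer cells. All compounds were first screened at 10 and 50 μM. Compounds that crossed a set viability threshold in this screen went on to IC50 determination.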

[2] = test system: GES-1 cells; assay: MTS cytotoxicity assay, normal GES-1 cells; conditions: Homo sapiens, GES1, 72 h, read-out: IC50 (μM) GES-1
[3] = test system: MDA-MB-231 cells; assay: MTS cytotoxicity assay, MDA-MB-231; conditions: Homo sapiens, MDA-MB-231, 72 h, read-out: IC50 (μM) MBA-MD-231
Summary of the method: as §1

[4] = test system: A549 cells; assay: MTS cytotoxicity assay, A549; conditions: Homo sapiens, A549, 72 h, read-out: IC50 (μM) A549
Summary of the method: as §1

## CC12CCC(c3c(-c4ccc(Br)cc4)nc(N)nc31)C2(C)C (centres unmarked) [Compound 3i, 4-(4-Bromophenyl)-8,9,9-trimethyl-5,6,7,8-tetrahydro-5,8-methanoquinazolin-2-amine]
[1]
  IC50: 18.94 ± 0.08 µM
[2]
  IC50: > 50 µM
[3]
  IC50: 8.66 ± 0.17 µM
[4]
  IC50: 16.45 ± 0.04 µM

## CC12CCC(c3c(-c4ccccc4Br)nc(N)nc31)C2(C)C (centres unmarked) [Compound 3g, 4-(2-Bromophenyl)-8,9,9-trimethyl-5,6,7,8-tetrahydro-5,8-methanoquinazolin-2-amine]
[1]
  IC50: > 50 µM
[2]
  IC50: > 50 µM
[3]
  IC50: 18.3 ± 0.26 µM
[4]
  IC50: 23.32 ± 0.03 µM

## CC12CCC(c3c(-c4ccccc4)nc(N)nc31)C2(C)C (centres unmarked) [Compound 3x, 8,9,9-Trimethyl-4-phenyl-5,6,7,8-tetrahydro-5,8-methanoquinazolin-2-amine]
[1]
  IC50: > 50 µM
[2]
  IC50: > 50 µM
[3]
  IC50: 29.88 ± 0.16 µM
[4]
  IC50: > 50 µM

## COc1ccc(-c2nc(N)nc3c2C2CCC3(C)C2(C)C)cc1 (centres unmarked) [Compound 3o, 4-(4-Methoxyphenyl)-8,9,9-trimethyl-5,6,7,8-tetrahydro-5,8-methanoquinazolin-2-amine]
[1]
  IC50: > 50 µM
[2]
  IC50: > 50 µM
[3]
  IC50: > 50 µM
[4]
  IC50: > 50 µM

## CC12CCC(c3c(-c4cccc(Br)c4)nc(N)nc31)C2(C)C (centres unmarked) [Compound 3h, 4-(3-Bromophenyl)-8,9,9-trimethyl-5,6,7,8-tetrahydro-5,8-methanoquinazolin-2-amine]
[1]
  IC50: > 50 µM
[2]
  IC50: > 50 µM
[3]
  IC50: > 50 µM
[4]
  IC50: > 50 µM

## COc1cc([C@@H]2c3cc4c(cc3[C@@H](O[C@@H]3O[C@@H]5CO[C@@H](C)O[C@H]5[C@H](O)[C@H]3O)[C@H]3COC(=O)[C@H]23)OCO4)cc(OC)c1O [Etoposide, reference compound]
[1]
  IC50: 1.92 ± 0.17 µM
[2]
  IC50: 8.89 ± 0.7 µM
[3]
  IC50: 3.97 ± 0.45 µM
[4]
  IC50: 10.9 ± 0.79 µM

## CC12CCC(c3c(-c4ccccn4)nc(N)nc31)C2(C)C (centres unmarked) [Compound 3s, 8,9,9-Trimethyl-4-(pyridin-2-yl)-5,6,7,8-tetrahydro-5,8-methanoquinazolin-2-amine]
[1]
  IC50: > 50 µM
[2]
  IC50: > 50 µM
[3]
  IC50: > 50 µM
[4]
  IC50: > 50 µM

## Cc1cccc(-c2nc(N)nc3c2C2CCC3(C)C2(C)C)c1 (centres unmarked) [Compound 3k, 8,9,9-Trimethyl-4-(m-tolyl)-5,6,7,8-tetrahydro-5,8-methanoquinazolin-2-amine]
[1]
  IC50: > 50 µM
[2]
  IC50: > 50 µM
[3]
  IC50: 20 ± 0.09 µM
[4]
  IC50: 18 ± 0.18 µM

## CC12CCC(c3c(-c4ccccc4F)nc(N)nc31)C2(C)C (centres unmarked) [Compound 3a, 4-(2-Fluorophenyl)-8,9,9-trimethyl-5,6,7,8-tetrahydro-5,8-methanoquinazolin-2-amine]
[1]
  IC50: > 50 µM
[2]
  IC50: > 50 µM
[3]
  IC50: 32.85 ± 0.31 µM
[4]
  IC50: > 50 µM

## Cc1ccccc1-c1nc(N)nc2c1C1CCC2(C)C1(C)C (centres unmarked) [Compound 3j, 8,9,9-Trimethyl-4-(o-tolyl)-5,6,7,8-tetrahydro-5,8-methanoquinazolin-2-amine]
[1]
  IC50: > 50 µM
[2]
  IC50: > 50 µM
[3]
  IC50: 26.2 ± 0.4 µM
[4]
  IC50: 22.54 ± 0.15 µM

## CC12CCC(c3c(-c4cccc(O)c4)nc(N)nc31)C2(C)C (centres unmarked) [Compound 3q, 3-(2-Amino-8,9,9-trimethyl-5,6,7,8-tetrahydro-5,8-methanoquinazolin-4-yl)phenol]
[1]
  IC50: > 50 µM
[2]
  IC50: > 50 µM
[3]
  IC50: > 50 µM
[4]
  IC50: > 50 µM
